A short description of data set [1]: folding enthalpy; higher = less favourable; fluorescence melt of hairpins on a sequencing array, two-state fit. Particulars: sodium 0.088 M. The method in brief: (§1)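 Melting temperature and folding enthalpy were obtained by bootstrapped two-state fitting. Fits used Cy3 fluorescence of library hairpins with annealed Cy3 and quencher oligos on a sequenced MiSeq flow cell, imaged in 50 mM Na-HEPES pH 8.0, 25 mM NaCl in 2.5 °C steps up to 60 °C and normalised to pre-quench Cy3 and control constructs. Four replicates were combined by inverse-variance weighting, and fitted temperatures were raised by 9.35 °C to match UV melts.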

Data set [2] is described as follows: melting temperature; fluorescence melt of hairpins on a sequencing array, two-state fit, raised by 9.35 °C to match UV melts. Particulars: sodium 0.088 M. The method in brief: as §1

Consider GCTCTGAAAAGAGC (((((....))))), for which the folding enthalpy in data set [1] was -21.6 kcal/mol. Further, the Tm in data set [2] is 57.8 °C.
The like results for GCTCTGCGAAAGCAAAGC (((.(((....))).))) were, in that order, -29.9 kcal/mol and 46.1 °C.
In the case of GCTCTGCGAAAGCAATGC ((..(((....)))..)), the folding enthalpy in data set [1] was -10.5 kcal/mol. In data set [2], the Tm turned out to be 31.6 °C.
For the sequence GCTCTGCGAAAGCACCGC ((..(((....)))..)), in data set [1], the folding enthalpy was -8.79 kcal/mol. Moreover, the Tm in data set [2] turned out to be 31.8 °C.
For GCTCTGCGAAAGCAGCGC ((.((((....)))).)), in data set [1], the folding enthalpy is -17.3 kcal/mol. The Tm in data set [2] is 57.6 °C.
For GCTCTGCGAAAGCATTGC ((..(((....)))..)), the folding enthalpy in data set [1] is -14.2 kcal/mol. Also, the Tm in data set [2] was determined as 40.5 °C.
With GCTCTGCGAAAGCCAAGC (((..((....))..))), the folding enthalpy in data set [1] is -13.9 kcal/mol. For the same sequence, the Tm in data set [2] turned out to be 34.8 °C.
Consider GCTCTGCGAAAGCCGGGC ((.(.((....)).).)), for which, in data set [1], the folding enthalpy was -20.1 kcal/mol. For the same sequence, the Tm in data set [2] came to 41.7 °C.
With GCTCTGCGAAAGCGGTGC ((.(.((....)).).)), in data set [1], the folding enthalpy is -19 kcal/mol. The Tm in data set [2] stood at 54.4 °C.
The like results for GCTCTGGGAAACTAGAGC (((((.(....).))))) were, in that order, -51 kcal/mol and 49.7 °C.
With GCTCTTCGAAAGAAAAGC (((.(((....))).))), the folding enthalpy in data set [1] is -31.4 kcal/mol. Also, the Tm in data set [2] was determined as 34.6 °C.
As for GCTCTTCGAAAGAACAGC (((.(((....))).))), the folding enthalpy in data set [1] was -22.2 kcal/mol. Further, the Tm in data set [2] turned out to be 34.7 °C.
The like results for GCTGAACGAAAGTTTAGC (((.(((....))).))) were, in that order, -31.5 kcal/mol and 53 °C.
For GCTGAAGAAATTCAGC ((((((....)))))), in that order: -37.6 kcal/mol and 54.5 °C.
For GCTGAAGGAAACCTCAGC (((((.(....).))))), the folding enthalpy in data set [1] was -37.2 kcal/mol. Also, the Tm in data set [2] is 47 °C.
For the sequence GCTGAAGGAAACTTCGGC ((.((((....)))).)), the folding enthalpy in data set [1] was -49.4 kcal/mol. Moreover, the Tm in data set [2] came out at 51.3 °C.
For GCTGAAGGAAACTTTGGC ((..(((....)))..)), in that order: -20 kcal/mol and 33 °C.
On to GCTGACCGAAAGGTAGC (((.(((....)))))), for which the folding enthalpy in data set [1] was -25.5 kcal/mol. Moreover, the Tm in data set [2] worked out at 51.7 °C.
As to GCTGACCGAAAGGTTAGC (((.(((....))).))), the folding enthalpy in data set [1] was -33.8 kcal/mol. Also, the Tm in data set [2] amounted to 58.9 °C.
For GCTGACGAAAGTCCCAGC ((((((....)))..))), in that order: -14.2 kcal/mol and 36.7 °C.
As to GCTGACGAAAGTCTGAGC ((((((....)))..))), the folding enthalpy in data set [1] was -20.1 kcal/mol. Moreover, in data set [2], the Tm amounted to 43.5 °C.
For GCTGACGGAAACGCCAGC ((((.((....)).)))), in that order: -42.1 kcal/mol and 55.3 °C.
On to GCTGACGGAAACGTTAGC (((.(((....))).))), for which, in data set [1], the folding enthalpy is -43 kcal/mol. Moreover, the Tm in data set [2] was found to be 53.6 °C.
For GCTGACGGAAACGTTGGC ((..(((....)))..)), in that order: -27.3 kcal/mol and 47 °C.
As to GCTGAGCGAAAGCACTGC ((.(.((....)).).)), the folding enthalpy in data set [1] is -20 kcal/mol. In data set [2], the Tm came to 49.5 °C.
Take GCTGAGCGAAAGCGTAGC (((..((....))..))): in data set [1], the folding enthalpy is -21.8 kcal/mol. Further, the Tm in data set [2] stood at 62 °C.
For GCTGAGCGAAAGCTAAGC (((.(((....))).))), in that order: -50.4 kcal/mol and 56.1 °C.
As for GCTGAGCGAAAGCTCCGC ((.((((....)))).)), the folding enthalpy in data set [1] is -19.7 kcal/mol. The Tm in data set [2] was 57.7 °C.
On to GCTGAGCGAAAGCTGGGC ((..(((....)))..)), for which the folding enthalpy in data set [1] is -19.8 kcal/mol. In addition, the Tm in data set [2] was determined as 50.3 °C.
Take GCTGAGCGAAAGCTTGGC ((..(((....)))..)): the folding enthalpy in data set [1] was -20.9 kcal/mol. Moreover, the Tm in data set [2] amounted to 55.4 °C.
For GCTGAGGGAAACCTTGGC ((..(((....)))..)), in that order: -26.6 kcal/mol and 38.1 °C.
As for GCTGAGGGAAACTTCAGC (((((.(....).))))), the folding enthalpy in data set [1] was -32.5 kcal/mol. Further, the Tm in data set [2] turned out to be 48.6 °C.
Regarding GCTGAGTCGAAAGACAGC (((..(((....)))))), the folding enthalpy in data set [1] is -20.8 kcal/mol. For the same sequence, the Tm in data set [2] is 44.5 °C.
Regarding GCTGATGGAAACATCGGC ((.((((....)))).)), the folding enthalpy in data set [1] is -43 kcal/mol. Further, in data set [2], the Tm is 54.1 °C.
The like results for GCTGATGGAAACATTAGC (((.(((....))).))) were, in that order, -37.4 kcal/mol and 46.5 °C.
For GCTGCAACGAAAGTTAGC (((..(((....)))))), in that order: -17.2 kcal/mol and 39.8 °C.
For GCTGCACGAAAGTGAGC (((.(((....)))))), in that order: -18.8 kcal/mol and 51.3 °C.
For GCTGCACGAAAGTGGAGC (((.(((....))).))), the folding enthalpy in data set [1] is -34.2 kcal/mol. The Tm in data set [2] stood at 65.6 °C.
As to GCTGCACGAAAGTGTAGC (((.(((....))).))), the folding enthalpy in data set [1] is -43.9 kcal/mol. In data set [2], the Tm is 65 °C.
For GCTGCAGGAAACTGTAGC (((.(((....))).))), in that order: -34.3 kcal/mol and 52 °C.
As to GCTGCCGAAAGGCGCAGC ((((((....)))..))), the folding enthalpy in data set [1] was -13.6 kcal/mol. In data set [2], the Tm is 51.3 °C.
GCTGCCGCGAAAGCGAGC (((..(((....)))))): in data set [1], the folding enthalpy was -9.35 kcal/mol. For the same sequence, the Tm in data set [2] was found to be 57.6 °C.
For GCTGCCGGAAACGGCAAC (.(((((....))))).), in that order: -10.9 kcal/mol and 47.4 °C.
Take GCTGCCGGAAACGGTAGC (((.(((....))).))): the folding enthalpy in data set [1] was -39.9 kcal/mol. In data set [2], the Tm came to 64 °C.
The like results for GCTGCGCGAAAGCATAGC (((..((....))..))) were, in that order, -18.2 kcal/mol and 46.5 °C.
The like results for GCTGCGCGAAAGCCAAGC (((..((....))..))) were, in that order, -18.9 kcal/mol and 48.9 °C.
For GCTGCGCGAAAGCCCAGC ((((.((....)).)))), in that order: -31.1 kcal/mol and 63.5 °C.
Regarding GCTGCGCGAAAGCGACGC ((..(((....)))..)), in data set [1], the folding enthalpy is -19.4 kcal/mol. Also, the Tm in data set [2] was determined as 56 °C.
For the sequence GCTGCGCGAAAGCGAGGC ((..(((....)))..)), the folding enthalpy in data set [1] was -20.3 kcal/mol. In data set [2], the Tm turned out to be 60.6 °C.
As for GCTGCGCGAAAGCGCCGC ((.((((....)))).)), the folding enthalpy in data set [1] is -15.3 kcal/mol. Also, the Tm in data set [2] came out at 63.1 °C.
As to GCTGCGCGAAAGCGGTGC ((..(((....)))..)), the folding enthalpy in data set [1] is -19.6 kcal/mol. Also, the Tm in data set [2] was 55.1 °C.
The like results for GCTGCGCGAAAGCGTTGC ((..(((....)))..)) were, in that order, -18.9 kcal/mol and 56.7 °C.
For GCTGCGGGAAACTGCAGC (((((.(....).))))), in that order: -40.6 kcal/mol and 64.5 °C.
Turning to GCTGCTACGAAAGTAAGC (((..(((....)))))), in data set [1], the folding enthalpy is -17.1 kcal/mol. The Tm in data set [2] was 41.5 °C.
The like results for GCTGCTGGAAACGGCAGC (((((.(....).))))) were, in that order, -44.6 kcal/mol and 63.1 °C.
The like results for GCTGCTTCGAAAGAAAGC (((..(((....)))))) were, in that order, -18 kcal/mol and 39.6 °C.
As for GCTGGAGCGAAAGCTAGC (((..(((....)))))), the folding enthalpy in data set [1] is -16.6 kcal/mol. Also, in data set [2], the Tm was 49.9 °C.
With GCTGGCGAAAGCCAAAGC ((((((....)))..))), the folding enthalpy in data set [1] was -18.2 kcal/mol. The Tm in data set [2] came out at 53.5 °C.
With GCTGGCGAAAGCCATAGC ((((((....)))..))), the folding enthalpy in data set [1] is -16.2 kcal/mol. In addition, in data set [2], the Tm was 52.3 °C.
On to GCTGGCGAAAGCCCAAGC ((((((....)))..))), for which the folding enthalpy in data set [1] is -15.3 kcal/mol. Also, in data set [2], the Tm was 50 °C.
For the sequence GCTGGCGAAAGCCCAGC ((((((....))).))), the folding enthalpy in data set [1] is -23.1 kcal/mol. The Tm in data set [2] amounted to 65.7 °C.
For GCTGGCGAAAGCCGAAGC ((((((....)))..))), in that order: -16.5 kcal/mol and 50.8 °C.
The like results for GCTGGCGAAAGCCGAGC ((((((....))).))) were, in that order, -23.5 kcal/mol and 65.3 °C.
For GCTGGCGAAAGCCGTAGC ((((((....)))..))), in that order: -13.9 kcal/mol and 58.9 °C.
Consider GCTGGCGAAAGCCTGAGC ((((((....)))..))), for which the folding enthalpy in data set [1] was -14.8 kcal/mol. For the same sequence, the Tm in data set [2] stood at 50.2 °C.
Take GCTGGCGCGAAAGCGAGC (((..(((....)))))): the folding enthalpy in data set [1] is -9.37 kcal/mol. Also, the Tm in data set [2] was found to be 55.6 °C.
For GCTGGCGGAAACGCTAGC (((.(((....))).))), the folding enthalpy in data set [1] was -40.5 kcal/mol. For the same sequence, the Tm in data set [2] turned out to be 59.1 °C.
For GCTGGGCGAAAGCCAGGC ((..(((....)))..)), in data set [1], the folding enthalpy was -17.7 kcal/mol. Besides, the Tm in data set [2] was 59.6 °C.
For the sequence GCTGGGCGAAAGCCGCGC ((..(((....)))..)), the folding enthalpy in data set [1] was -15.3 kcal/mol. Besides, in data set [2], the Tm was found to be 61.4 °C.
For GCTGGGCGAAAGCTCCGC ((.(.((....)).).)), in data set [1], the folding enthalpy was -20.4 kcal/mol. Moreover, the Tm in data set [2] stood at 41.8 °C.
For GCTGGGCGAAAGCTCGGC ((.(.((....)).).)), in that order: -32.5 kcal/mol and 60.3 °C.
For the sequence GCTGGGCGAAAGCTTAGC (((..((....))..))), the folding enthalpy in data set [1] is -23 kcal/mol. Moreover, in data set [2], the Tm stood at 50.5 °C.
With GCTGGGGCGAAAGCCAGC (((..(((....)))))), the folding enthalpy in data set [1] was -16.8 kcal/mol. In addition, the Tm in data set [2] stood at 55.3 °C.
